Results taken from PMC3806331 (Journal of natural products, 2013).
Like-named read-outs stand apart in the source and are kept apart here.

What was measured:
[1] = system: Raji human Burkitt's lymphoma cells; experiment: MTS growth inhibition assay, Raji cells; assay type: cell-based
[2] = system: HT-29 human colon cancer cell line; experiment: SRB cytotoxicity assay, HT-29; assay type: cell-based; conditions: HT-29, 72 h, read-out: IC50 HT-29 72 h
[3] = system: quinone reductase in Hepa 1c1c7 murine hepatoma cell line; experiment: Quinone reductase induction assay; assay type: cell-based; conditions: Mus musculus, Hepa-1c1c7, read-out: CD (concentration required to double quinone reductase activity), Hepa 1c1c7 cells; average ± SD, three independent experiments
[4] = system: immunodeficient female NCr nu/nu mice; experiment: Toxicity to mice in the hollow fiber assay; assay type: in vivo
Method in brief: (§1)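 HT-29 cells (1 × 10^6 per mL), alongside other human cancer lines, grown in hollow fibers implanted ip and sc in immunodeficient female NCr nu/nu mice. Test compound given by ip injection once daily: first run at 5, 10, 15, 30 mg/kg in 30% cyclodextrin; repeat run at 0.5, 1, 2 mg/kg. Positive controls: bortezomib 1 mg/kg ip (first run); paclitaxel 5 mg/kg ip (repeat run).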

[5] = system: HT-29 human colon cancer cells; experiment: In vivo hollow fiber assay, HT-29; conditions: HT-29 in hollow fibers in mice, any dose, ip once daily
Method in brief: as §1

[6] = system: 697 human acute lymphoblastic leukemia cells; experiment: MTS growth inhibition assay, 697 cells; assay type: cell-based; conditions: read-out: IC50 values in 697 cells (range)

`COc1ccc2c(c1C1=COC(C)(C)C1=O)O[C@H](c1ccccc1)CC2=O` [Compound 3, (2S)-2,3-dihydrotephroglabrin] was tested, and the IC50 ([1]; 48 h, read-out: IC50 Raji 48 h) was > 10 µM, the IC50 ([1]; 72 h, read-out: IC50 Raji 72 h) was > 10 µM and the IC50 [2] was > 10 µM. The EC (2-fold induction) [3] was < 10 µM.

For `COc1ccc2c(c1/C=C/C(C)(C)O)O[C@H](c1ccccc1)CC2=O` [Compound 4, (2S)-2,3-dihydrotephroapollin C], the IC50 ([1]; 48 h, read-out: IC50 Raji 48 h) was > 10 µM, the IC50 ([1]; 72 h, read-out: IC50 Raji 72 h) was > 10 µM and the IC50 [2] was > 10 µM.

With `COc1ccc2c(c1/C=C/C(C)(C)OC)O[C@H](c1ccccc1)CC2=O` [Compound 6, (2S)-7-methoxy-8-(3-methoxy-3-methyl-but-1-enyl)flavanone] the IC50 ([1]; 48 h, read-out: IC50 Raji 48 h) was > 10 µM, the IC50 ([1]; 72 h, read-out: IC50 Raji 72 h) was > 10 µM and the IC50 [2] was > 10 µM. The EC (2-fold induction) [3] was < 10 µM.

With `C=C(C)[C@H]1Cc2c(ccc3c2O[C@@H]2COc4cc(OC)c(OC)cc4[C@]2(O)C3=O)O1` [Compound 7, cis-(6aβ,12aβ)-hydroxyrotenone] the toxicity to mice ([4]; ip 0.5, 1 and 2 mg/kg once daily) was “no noticeable toxicity”, the lethality to mice ([4]; ip 5, 10, 15 and 30 mg/kg once daily) was “lethal” and the “net reduction of relative percent cell growth” value [5] was “No effect”.

In the case of `COc1cc2c(cc1OC)[C@]1(O)C(=O)c3ccc4c(c3O[C@@H]1CO2)C=CC(C)(C)O4` [Compound 9, tephrosin], the IC50 [6] is reported as 5.4 to 9 µM.

`COc1cc2c(c(O)c1C(=O)/C=C/c1ccccc1)[C@H]1[C@@H](O2)OC(C)(C)[C@@H]1OC(C)=O` [Compound 10, (+)-tephropurpurin] was tested, and the IC50 ([1]; 48 h, read-out: IC50 Raji 48 h) was > 10 µM, the IC50 ([1]; 72 h, read-out: IC50 Raji 72 h) was > 10 µM and the IC50 [2] was > 10 µM.

For `CC1(C)O[C@@H]2Oc3ccc(C(=O)/C=C/c4ccccc4)c(O)c3[C@@H]2[C@H]1O` [Compound 11, (+)-tephrosone], the IC50 ([1]; 48 h, read-out: IC50 Raji 48 h) was > 10 µM, the IC50 ([1]; 72 h, read-out: IC50 Raji 72 h) was > 10 µM and the IC50 [2] was > 10 µM.
